Here are results for 20 molecules from ChEMBL document CHEMBL3232745, “Design, synthesis and evaluation of novel diaryl pyrrolopyrimidine and pyrrolothiazine derivatives as inhibitors of tumor necrosis factor stimulated gene-14 (TSG-14) production” (2014).

As usually defined, the inhibition in vivo is how much of the control response was suppressed.

This assay has as its system Rattus norvegicus. Description: Antiinflammatory activity in albino rat assessed as inhibition of LPS-induced TSG-14 production at 30 mg/kg, po administered 30 mins before LPS challenge measured after 4 to 6 hrs by ELISA relative to control. Format: functional. The essentials:
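Male albino rats (~200 g), three per group, dosed orally with compound suspended in 0.5% carboxymethylcellulose. LPS (Escherichia coli B055/B5, 0.1 mg/kg ip) was given 30 min after dosing. Sera were collected 4-6 h after LPS and assayed in duplicate by sandwich ELISA for rat PTX3/TSG-14 (detection limit <0.02 ng/mL). Percent inhibition was taken against an untreated LPS control, as mean ± S.E.M. (n = 3).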
A general note: An ELISA detects its analyte on a solid surface through an enzyme-linked reagent.
`N=c1sc(=S)[nH]c2c1cc(-c1ccc(Cl)cc1)n2-c1ccccc1`: the inhibition in vivo at 30 mg/kg stood at 2%.
With `N=c1c2cc(-c3ccc(Br)cc3)n(-c3ccccc3)c2[nH]c(=S)n1N`, the inhibition in vivo at 30 mg/kg is 33%.
The value for `N=c1sc(=S)[nH]c2c1cc(-c1ccccc1)n2-c1ccccc1` was 0%.
The figure for `CCn1c(=S)[nH]c2c(cc(-c3ccccc3)n2-c2ccccc2)c1=N` is 65%; for `CCSc1nc2c(cc(-c3ccc(Cl)cc3)n2-c2ccccc2)c(=N)s1` it is 1%; for `N=c1c2cc(-c3ccccc3)n(-c3ccccc3)c2[nH]c(=S)n1N` it is 23%.
The value for `CCSc1nc2c(cc(-c3ccccc3)n2-c2ccccc2)c(=N)s1` was 0%; that for `CCSc1nc2c(cc(-c3ccc(Br)cc3)n2-c2ccccc2)c(=N)s1` was 1%; that for `CCn1c(=S)[nH]c2c(cc(-c3ccc(Cl)cc3)n2-c2ccccc2)c1=N` was 61%.
As to `CCn1c(=S)[nH]c2c(cc(-c3ccc(C)cc3)n2-c2ccccc2)c1=N`, the inhibition in vivo at 30 mg/kg was determined as 60%.
The value for `Cc1ccc(-c2cc3c(=N)n(N)c(=S)[nH]c3n2-c2ccccc2)cc1` was 0%; that for `CCC(C)Sc1nc2c(cc(-c3ccc(Br)cc3)n2-c2ccccc2)c(=N)s1` (stereo not given) was 70%; that for `CCC(C)Sc1nc2c(cc(-c3ccc(Cl)cc3)n2-c2ccccc2)c(=N)s1` (stereo not given) was 2%.
The value for `CCSc1nc2c(cc(-c3ccc(C)cc3)n2-c2ccccc2)c(=N)s1` was 0%; that for `N=c1c2cc(-c3ccc(Cl)cc3)n(-c3ccccc3)c2[nH]c(=S)n1N` was 0%; that for `CCC(C)Sc1nc2c(cc(-c3ccccc3)n2-c2ccccc2)c(=N)s1` (stereo not given) was 50%.
The value for `CCC(C)Sc1nc2c(cc(-c3ccc(C)cc3)n2-c2ccccc2)c(=N)s1` (stereo not given) was 2%; that for `Cc1ccc(-c2cc3c(=N)sc(=S)[nH]c3n2-c2ccccc2)cc1` was 0%.
`CCn1c(=S)[nH]c2c(cc(-c3ccc(Br)cc3)n2-c2ccccc2)c1=N`: the inhibition in vivo at 30 mg/kg stood at 80%.
The value for `N=c1sc(=S)[nH]c2c1cc(-c1ccc(Br)cc1)n2-c1ccccc1` was 44%.
